Source: PubChem
APP 5UTR inh = APP translation inhibition. inhibition, % at 2 µM. 190,000 compounds, 0.82% hits. SH-SY5Y APP 5'UTR-luciferase reporter, luminescence. AID 1285;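 active = inhibition above a set limit, derived from the sample mean plus 3 SD, cut at about 45% in these data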
FLuc inhib CS = counter-screen for luciferase assay inhibitors: firefly luciferase inhibition; P08659; ATPLite firefly luciferase biochemical luminescence, 10 min; inhibition, % at 10 µM; 200,000 compounds, 1.5% hits; AID 1006;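 active = inhibition above about 50% when tested at 10 µM, limit read from the data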
Target sequence (P08659 whole entry, looked up): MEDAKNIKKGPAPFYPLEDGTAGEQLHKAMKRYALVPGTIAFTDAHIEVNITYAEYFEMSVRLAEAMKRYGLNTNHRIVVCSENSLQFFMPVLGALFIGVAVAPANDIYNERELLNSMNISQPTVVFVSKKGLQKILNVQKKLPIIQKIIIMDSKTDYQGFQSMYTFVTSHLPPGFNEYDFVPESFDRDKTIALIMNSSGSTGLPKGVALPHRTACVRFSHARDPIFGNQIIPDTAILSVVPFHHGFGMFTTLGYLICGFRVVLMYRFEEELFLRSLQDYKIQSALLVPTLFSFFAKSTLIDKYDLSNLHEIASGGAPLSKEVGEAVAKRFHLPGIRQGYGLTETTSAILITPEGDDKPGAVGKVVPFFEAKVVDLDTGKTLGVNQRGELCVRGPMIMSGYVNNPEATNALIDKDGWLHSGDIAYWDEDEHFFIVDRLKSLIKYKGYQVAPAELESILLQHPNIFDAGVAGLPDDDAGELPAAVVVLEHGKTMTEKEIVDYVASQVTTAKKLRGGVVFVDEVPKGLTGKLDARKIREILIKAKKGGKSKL
FLuc stim CS = affects firefly luciferase, flagging false hits in luciferase stimulation screens | P08659 | ATPlite luciferase biochemical, luminescence, 10 min; 0 = ATP-free wells, 1 = DMSO control | activation factor at 10 µM | 200,000 tested, under 10 active;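 active = luciferase activation factor, scaled between plate controls, of at least 2 with compound at 10 µM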
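System: cell-free luciferase reagent; medium: PBS as buffer for the ATP substrate; doses: test compounds dosed from 2 mM stocks in 100% DMSO; incubation: 10 min, room temperature; measured by: luminescence from luciferase reaction; read-out: luciferase activation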
APP 5'UTR act = APP 5'UTR luciferase reporter activation | SH-SY5Y APP 5'UTR luciferase reporter, luminescence; zero percent = DMSO vehicle wells | activation, % at 2 µM | 190,000 compounds, 1% hits | AID 1276;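 active = activation above a set limit, based on mean plus 3 SD of controls, cut at about 140% in these data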
STAT1 act = activators of IFN-gamma induced STAT1 signaling; NIH 3T3 STAT1-luciferase reporter, luminescence; 100% = IFN-gamma alone, no compound; activation (% of control), % at 5.5 µM; 200,000 compounds, 2.6% hits;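 active = activation above the screen-wide mean activation plus 3 SD, cut at about 130% in these data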
NF-kB neuron act = compounds increasing NF-kB expression in human neuronal cells; NF-kB reporter expression; active compounds read high; fold change at 12.5 µM; AID 1239; 190,000 compounds, 1.6% hits; in the data active = fold change above about 3.3
Hits are given with their value; i = inactive; nt = no result given. Only some compounds are listed: those with a hit (about 4.8% of all), similar ones and a draw of the others.

SMILES | APP 5UTR inh | FLuc inhib CS | FLuc stim CS | APP 5'UTR act | STAT1 act | NF-kB neuron act
O=C(O)CSc1ncnc2c1oc1ccccc12 | i | i | i | i | i | i
O=C(N/N=C/c1cnc(N2CCCCC2)s1)c1ccc(C(F)(F)F)cc1 | i | i | i | i | i | i
COCCNc1cc(C)nc2cc(-c3ccc(C)cc3)nn12 | i | i | i | i | i | i
Oc1ccc(-c2nccc(-c3cccs3)n2)cc1 | i | i | i | i | 141 | i
Oc1c(CN2CCc3ccccc3C2)cc(Cl)c2cccnc12 | i | i | i | i | i | i
CCCn1nnc(NC(=O)c2ccc(OC)cc2)n1 | i | i | i | i | i | i
Cc1ccc(Cc2nc(-c3cccnc3)no2)cc1 | i | i | i | i | i | i
CO/N=C(/CS(=O)(=O)Cc1ccccc1Cl)c1ccc(Cl)cc1Cl | i | i | i | i | i | i
O=C(c1ccccc1)n1c(=S)nc2ccccn21 | nt | 94 | i | nt | nt | nt
CCOC(=O)c1sc2nc3c(SCC(=O)O)cc(C(=O)c4cc(F)ccc4O)cn3c(=O)c2c1C | i | 51 | i | i | i | i
Cc1ccn2cc(-c3cc4ccccc4oc3=O)nc2c1 | i | i | i | i | i | 5.42
COc1ccccc1/C=N\Nc1cn[nH]c(=O)c1Cl | i | i | i | i | i | 9.1
NC(N)=N/N=C/c1ccc(OCc2ccccc2)cc1 | i | i | i | i | i | i
CNc1nc(N)c(C(=O)C23CC4CC(CC(C4)C2)C3)s1 | i | i | i | i | i | i
Cc1nn(-c2nc3ccccc3s2)c(N)c1-c1ccc(Cl)cc1 | i | i | i | i | i | i
C/C(CC(=O)Nc1ccc(N(C)C)cc1)=N\NC(=O)c1ccccn1 | i | i | i | i | 140 | i
O=C(Cn1cnc2ccccc2c1=O)N1CCc2ccccc2C1 | i | i | i | i | i | i
COc1ccc(-c2cc(=O)c3ccccc3[nH]2)cc1 | i | i | i | i | i | i
Cc1ccc(NC(=S)NCc2ccccc2)cc1S(=O)(=O)N1CCCCC1 | i | i | i | i | i | i
Clc1ccc(-c2ccc(SCc3ccccn3)nn2)cc1 | i | i | i | i | 144.8 | i
COc1ccc(NC2=C(c3ccc(OC)cc3)C(=O)c3ccccc32)cc1 | i | i | i | i | i | i
CCC(C)n1c(SCc2ccccc2)nc2ccsc2c1=O (stereo not given) | i | i | i | i | i | i
COc1ccc(C2C(=O)c3ccccc3C2=O)cc1 | i | 90 | i | i | i | i
Cc1ccc(NC(=O)c2ccc(F)cc2)nc1 | i | i | i | i | 132 | i
CC(C)(C)N1CSC(=S)N(Cc2ccccc2)C1 | i | i | i | i | i | 4.5
SMILES | APP 5UTR inh | FLuc inhib CS | FLuc stim CS | APP 5'UTR act | STAT1 act | NF-kB neuron act
Cc1ccc(NC2=Nc3ccccc3CS2)cc1 | i | 69 | i | 184 | i | 5.6
COc1ccc(C)cc1NC(=O)COC(=O)C1CC1 | i | i | i | i | i | i
Nc1[nH]nc2nc(N3CCCC3)nc(-c3ccccc3)c12 | i | i | i | i | i | i
O=C(N1CCOCC1)N1CCN(C(=O)N(c2ccccc2)c2ccccc2)CC1 | 57 | i | i | i | i | i
CCOC(=O)c1cc(-c2ccccc2)sc1NC(=O)C(C)OC(=O)c1cccnc1Cl (stereo not given) | i | i | i | i | i | i
CCCn1nnc2ccccc2c1=O | i | i | i | i | i | i
CC(=O)N1CCC(=NNc2nc3ccccc3s2)CC1 | i | i | i | i | 136 | i
CCOC(=O)c1nn(-c2ccc(C)cc2)cc1C(=O)c1ccccc1 | i | 64.4 | i | 145.4 | 143.8 | 6.61
Cc1ccc(/C=C/C(=O)c2ccc(N3CCOCC3)cc2)s1 | i | 94 | i | i | 135 | i
Cc1cc(C)n2nc(C(=O)N/N=C/c3cccs3)nc2n1 | i | i | i | i | i | i
CCOC(=O)c1[nH]c2c(c1C)C(=O)CC(c1ccco1)C2 (stereo not given) | 96 | i | i | i | i | 6.4
O=C(Nc1nc(-c2ccccc2)cs1)c1cccnc1 | i | i | i | i | i | i
CCOC(=O)N1CCC(N2CCCC(CO)(Cc3cccc(Cl)c3)C2)CC1 (stereo not given) | i | i | i | i | i | i
O=C(Cn1nnc2ccccc21)C1CC1 | i | i | i | i | i | i
Nc1c(-c2ccccc2)c(CN2CCOCC2)nn1-c1ccccc1 | i | i | i | i | i | i
O=C(NNC(=S)Nc1ccc(Cl)cc1Cl)C1CC1 | i | i | i | i | i | i
CCCCNCc1cc(OCC)c(OCC)cc1Br | i | i | i | i | i | i
COc1ccc(/C(N)=N/OC(=O)c2ccc3c(c2)OCO3)cc1 | i | 69 | i | i | i | i
CCN(CC)S(=O)(=O)c1cc(C(=O)NCCN2CCOCC2)ccc1Cl | i | i | i | i | i | i
C=Cc1ccc2c(c1)N(C)C(=C)S2 | i | i | i | i | i | i
CN(c1ccc(F)cc1)S(=O)(=O)c1ccc(Cl)c(C(=O)OCC(=O)NCc2ccco2)c1 | i | i | i | i | i | i
Cc1ccc(NC(=O)c2snc3ccc(Cl)cc23)cc1C | i | i | i | i | 130 | i
COC(=O)c1[nH]c2c(c1C)C(=O)CC(c1cccs1)C2 (stereo not given) | 95 | i | i | i | i | i
Cc1ccc(NC(=O)/C=C/c2ccc([N+](=O)[O-])s2)cc1 | 84.5 | i | i | i | i | i
C/C(=N/NC(=O)c1ccoc1C)C12CC3CC(CC(C3)C1)C2 | i | i | i | 158.3 | i | i
SMILES | APP 5UTR inh | FLuc inhib CS | FLuc stim CS | APP 5'UTR act | STAT1 act | NF-kB neuron act
c1ccc(CSc2ccc(-c3ccccn3)nn2)nc1 | i | i | i | i | 133.1 | i
Cc1ccc2nc(-c3ccc4c(c3)OCCO4)cc(C(=O)O)c2c1 | i | 74.2 | i | i | i | i
Cc1noc(/C=C/Nc2ccc(F)cc2F)c1[N+](=O)[O-] | i | i | i | 173 | 147 | 6.9
CC(=O)c1cnn(-c2ccccc2)c1C | i | i | i | i | i | i
COc1ccc(-c2[nH]ncc2CN2CCC(N3CCSCC3)CC2)c(F)c1 | i | i | i | i | i | i
CCc1nn2cc(-c3ccccc3)nc2s1 | i | 89 | i | 153 | i | 5
CCc1nc(NCC2CCCN2CC)c2nnn(Cc3ccccc3F)c2n1 (stereo not given) | i | i | i | i | i | i
Cc1ccccc1Nc1nnc(SCC2CCCCO2)s1 (stereo not given) | i | 60 | i | 146 | 129 | 6.1
C=C(C)COc1ccc(-c2[nH]ncc2-c2ccccc2OC)c(O)c1 | i | i | i | i | i | i
